# Source: ChEMBL document CHEMBL1124662, “Antiinflammatory activity of a series of substituted 2,3-dihydro-6-hydroxypyrimido[2,1-f]purine-4,8(1H,9H)-diones” (J Med Chem, 1989)
# Several values for one entry are separate records, joined by “and”; a condition that tells them apart may be missing. Identical values can stand only once.
# Key:
# [1] = system: Rattus norvegicus; test: Anti-inflammatory activity against reverse passive […] reaction-synovitis in rat at 50 mg/kg oral dose; assay type: functional
# Outline: (§1)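 Lewis rats dosed orally with drug or placebo 1 h before iv bovine serum albumin in saline, then 0.54 mg rabbit anti-BSA antibody intraarticular in one knee, saline in the other, under light anesthesia. Second oral dose at 3 h; the dose used is the total given before and after induction.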
# [2] = system: Rattus norvegicus; test: Prophylactic antiinflammatory activity against adjuvant arthritic rat at dose of 50 mg/kg in noninjected 2 degree paw.; assay type: functional
# Outline: (§2)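 Heat-killed Mycobacterium tuberculosis ground and homogenized in paraffin oil (6 mg/mL); 0.1 mL injected into left hind paw. Drug dosed 1 h before challenge, then daily for 21 consecutive days; controls received methylcellulose. Both hind paw volumes measured by plethysmograph immediately and on day 21; % inhibition of Δ paw volume.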
# [3] = system: Rattus norvegicus; test: Antiinflammatory activity against reverse passive Arthus reaction-synovitis in rat at dose of 50 mg/kg per orally.; assay type: functional; conditions: po; outline: as §1
# [4] = system: Rattus norvegicus; test: Prophylactic antiinflammatory activity against adjuvant arthritic rat at dose of 25 mg/kg in noninjected 2 degree paw.; assay type: functional; outline: as §2
# [5] = system: Rattus norvegicus; test: Prophylactic antiinflammatory activity against adjuvant arthritic rat at dose of 50 mg/kg in noninjected 1 degree paw.; assay type: functional; outline: as §2
# [6] = system: Rattus norvegicus; test: Prophylactic antiinflammatory activity against adjuvant arthritic rat at dose of 25 mg/kg in noninjected 1 degree paw.; assay type: functional; outline: as §2
# [7] = system: Rattus norvegicus; test: Prophylactic anti-inflammatory activity in adjuvant arthritic rat at 9 mg/kg in noninjected 1 degree paw; assay type: functional; outline: as §2
# [8] = system: Rattus norvegicus; test: Prophylactic anti-inflammatory activity in adjuvant arthritic rat at 3 mg/kg in noninjected 1 degree paw; assay type: functional; outline: as §2
# [9] = system: Rattus norvegicus; test: Prophylactic anti-inflammatory activity in adjuvant arthritic rat at 9 mg/kg in noninjected 2 degree paw; assay type: functional; outline: as §2
# [10] = system: Rattus norvegicus; test: Anti-inflammatory activity against reverse passive […] reaction-synovitis in rat at 100 mg/kg oral dose; assay type: functional; outline: as §1
# [11] = target: T1, Cyclooxygenase (Rattus norvegicus, UniProt P35355+Q63921); test: Inhibitory activity against Prostaglandin G/H synthase in an in vitro rat neutrophil assay; assay type: protein assay
# T1 sequence (P35355 whole entry): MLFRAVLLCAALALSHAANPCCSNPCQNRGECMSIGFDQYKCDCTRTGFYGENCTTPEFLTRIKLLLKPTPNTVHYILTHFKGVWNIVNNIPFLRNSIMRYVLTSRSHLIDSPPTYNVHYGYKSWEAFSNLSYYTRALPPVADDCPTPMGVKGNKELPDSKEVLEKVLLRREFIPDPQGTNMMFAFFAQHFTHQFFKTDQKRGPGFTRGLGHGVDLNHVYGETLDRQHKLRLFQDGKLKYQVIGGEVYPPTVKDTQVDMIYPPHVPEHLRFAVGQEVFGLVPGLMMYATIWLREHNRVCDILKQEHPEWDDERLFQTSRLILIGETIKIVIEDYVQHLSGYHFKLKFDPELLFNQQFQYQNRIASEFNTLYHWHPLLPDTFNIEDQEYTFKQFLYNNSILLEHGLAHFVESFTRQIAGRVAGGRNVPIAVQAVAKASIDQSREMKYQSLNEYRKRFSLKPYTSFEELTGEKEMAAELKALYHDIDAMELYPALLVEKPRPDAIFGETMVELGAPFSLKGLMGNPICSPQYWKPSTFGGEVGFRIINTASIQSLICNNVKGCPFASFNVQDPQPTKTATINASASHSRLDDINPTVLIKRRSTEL
# T1 sequence (Q63921 whole entry): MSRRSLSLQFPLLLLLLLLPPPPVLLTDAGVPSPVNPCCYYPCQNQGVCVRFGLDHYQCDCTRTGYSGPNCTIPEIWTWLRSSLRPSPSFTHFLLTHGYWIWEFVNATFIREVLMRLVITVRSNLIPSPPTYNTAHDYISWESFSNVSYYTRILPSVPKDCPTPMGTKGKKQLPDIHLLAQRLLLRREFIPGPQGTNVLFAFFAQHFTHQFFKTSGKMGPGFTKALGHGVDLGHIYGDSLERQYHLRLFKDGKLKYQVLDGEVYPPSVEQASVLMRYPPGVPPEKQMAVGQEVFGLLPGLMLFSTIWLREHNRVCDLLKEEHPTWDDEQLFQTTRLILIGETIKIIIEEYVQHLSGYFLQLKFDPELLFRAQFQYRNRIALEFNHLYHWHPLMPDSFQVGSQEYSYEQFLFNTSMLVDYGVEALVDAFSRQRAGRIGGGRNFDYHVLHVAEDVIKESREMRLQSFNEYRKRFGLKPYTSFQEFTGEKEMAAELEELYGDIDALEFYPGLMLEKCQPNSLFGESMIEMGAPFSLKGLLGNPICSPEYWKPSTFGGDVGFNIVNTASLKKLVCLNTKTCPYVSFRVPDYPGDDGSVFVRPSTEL
# [12] = system: Rattus norvegicus; test: Prophylactic oral administration in adjuvant arthritic rat model at 27 mg/kg in noninjected 2 degree paw; assay type: functional; outline: as §2
# [13] = Inhibition of guinea pig Phosphodiesterase; parameters: species or system Cavia porcellus
# [14] = Therapeutic oral administration in adjuvant arthritic rat model at 25 mg/kg in noninjected 2 degree paw; assay type: ADME, organism-based; parameters: dose 25 mg/kg, route oral
# Outline: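 Adjuvant arthritis (heat-killed M. tuberculosis in paraffin oil, 6 mg/mL, 0.1 mL into left hind paw) left to develop 7 days before first oral dose; treatment continued 35 days. Controls given methylcellulose; hind paw volumes measured by plethysmograph as Δ paw volume; % inhibition.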
# [15] = system: Rattus norvegicus; test: Prophylactic anti-inflammatory activity in adjuvant arthritic rat at 3 mg/kg in noninjected 2 degree paw; assay type: functional; outline: as §2
# [16] = system: Rattus norvegicus; test: Prophylactic anti-inflammatory activity in adjuvant arthritic rat at 27 mg/kg in noninjected 2 degree paw; assay type: functional; outline: as §2
# [17] = system: Rattus norvegicus; test: Prophylactic anti-inflammatory activity in adjuvant arthritic rat at 27 mg/kg in noninjected 1 degree paw; assay type: functional; outline: as §2
# [18] = system: Rattus norvegicus; test: Prophylactic anti-inflammatory activity adjuvant arthritic rat at 50 mg/kg in noninjected 2 degree paw; assay type: functional; outline: as §2
# [19] = system: Rattus norvegicus; test: Prophylactic anti-inflammatory activity in adjuvant arthritic rat at 12.5 mg/kg in noninjected 2 degree paw; assay type: functional; outline: as §2
# [20] = system: Rattus norvegicus; test: Prophylactic anti-inflammatory activity in adjuvant arthritic rat at 25 mg/kg in noninjected 1 degree paw; assay type: functional; outline: as §2
# [21] = system: Rattus norvegicus; test: Prophylactic anti-inflammatory activity in adjuvant arthritic rat at 25 mg/kg in noninjected 2 degree paw; assay type: functional; outline: as §2
# [22] = system: Rattus norvegicus; test: Prophylactic anti-inflammatory activity in adjuvant arthritic rat at 50 mg/kg in noninjected 1 degree paw; assay type: functional; outline: as §2
# [23] = system: Rattus norvegicus; test: Prophylactic anti-inflammatory activity in adjuvant arthritic rat at 12.5 mg/kg in noninjected 1 degree paw; assay type: functional; outline: as §2
# [24] = system: Rattus norvegicus; test: Prophylactic oral administration in adjuvant arthritic rat model at 25 mg/kg in noninjected 2 degree paw; assay type: functional; outline: as §2
# [25] = system: Rattus norvegicus; test: Prophylactic anti-inflammatory activity in adjuvant arthritic rat at 45 mg/kg in noninjected 2 degree paw; assay type: functional; outline: as §2
# [26] = system: Rattus norvegicus; test: Prophylactic anti-inflammatory activity in adjuvant arthritic rat at 45 mg/kg in noninjected 1 degree paw; assay type: functional; outline: as §2
SMILES,inhibition in vivo at 50 mg/kg [2],inhibition in vivo at 50 mg/kg [3],inhibition in vivo at 25 mg/kg [4],inhibition in vivo at 50 mg/kg [5],inhibition in vivo at 25 mg/kg [6],other results
CN1CN(C)c2nc3n(Cc4ccccc4)c(O)cc(=O)n3c2C1=O,–,–,–,–,–,inhibition in vivo at 50 mg/kg [1]: 0%
C#CCc1c(O)n(Cc2ccccc2)c2nc3c(n2c1=O)C(=O)N(C)CN3C,13%,6%,21%,36%,35%,–
CC(C)=CCc1c(O)n(Cc2ccccc2)c2nc3c(n2c1=O)C(=O)N(C)CN3C,–,–,–,–,–,inhibition in vivo at 9 mg/kg [7]: 33%; inhibition in vivo at 3 mg/kg [8]: 17%; inhibition in vivo at 9 mg/kg [9]: 65%; inhibition in vivo at 100 mg/kg [10]: 20%; IC50 [11]: 6 µM; ED50 [12]: 6.02 mg/kg; IC50 [13]: 37 µM and 200 µM; ED50 [14]: 15 mg/kg; inhibition in vivo at 3 mg/kg [15]: 47%; inhibition in vivo at 27 mg/kg [16]: 92%; inhibition in vivo at 27 mg/kg [17]: 54%
CN1CN(C)c2nc3n(Cc4ccc(F)cc4)c(O)cc(=O)n3c2C1=O,–,9%,–,–,–,inhibition in vivo at 50 mg/kg [18]: 46%; inhibition in vivo at 12.5 mg/kg [19]: 21%; inhibition in vivo at 25 mg/kg [20]: 36%; inhibition in vivo at 25 mg/kg [21]: 24%; inhibition in vivo at 50 mg/kg [22]: 37%; inhibition in vivo at 12.5 mg/kg [23]: 22%
CN1CN(C)c2nc3n(Cc4ccccc4)c(O)c(C4C=CCCC4)c(=O)n3c2C1=O (configuration not stated),13%,16%,15%,13%,12%,inhibition in vivo at 12.5 mg/kg [19]: 6%; inhibition in vivo at 12.5 mg/kg [23]: 9%
CC(C)=CCSc1cc(=O)n2c3c(nc2n1Cc1ccccc1)N(C)CN(C)C3=O,–,–,8%,–,-16%,–
CN1CN(C)c2nc3n(Cc4ccccc4)c(O)c(C(=O)Nc4ccccc4)c(=O)n3c2C1=O,23%,–,–,-21%,–,–
CN1CN(C)c2nc3n(Cc4ccccc4)c(=O)/c(=C\O)c(=O)n3c2C1=O,32%,34%,–,6%,–,–
C=CCc1c(O)n(Cc2ccc(F)cc2)c2nc3c(n2c1=O)C(=O)N(C)CN3C,49%,40%,–,10%,–,–
CCOC(=O)Cc1c(O)n(Cc2ccccc2)c2nc3c(n2c1=O)C(=O)N(C)CN3C,–,14%,20%,–,18%,–
COc1ccc(Cn2c(O)c(CC=C(C)C)c(=O)n3c4c(nc23)N(C)CN(C)C4=O)cc1,–,–,69%,–,45%,inhibition in vivo at 12.5 mg/kg [19]: 63%; inhibition in vivo at 12.5 mg/kg [23]: 40%; ED50 [24]: 14 mg/kg
CC(C)CCc1c(O)n(Cc2ccccc2)c2nc3c(n2c1=O)C(=O)N(C)CN3C,–,–,–,–,–,inhibition in vivo at 45 mg/kg [25]: 51%; inhibition in vivo at 45 mg/kg [26]: 23%
Cn1c(=O)c2[nH]cnc2n(C)c1=O [AMINOPHYLLINE],–,–,–,–,–,IC50 [13]: 30 µM
